Hits are enriched below; roughly 2.3% of the tested compounds scored in any of these assays.
GPR7 antagonist – GPR7 receptor antagonists, primary screen, cell-based, fluorescence, single concentration. 1.1% of 290,000 active. inhibition, % at 4.4 µM. Neuropeptides B/W receptor type 1 (Homo sapiens), P48145. AID 1861, 2009. GPR7-expressing cells, fluorescence antagonist assay; in the data active = inhibition above about 16%, passing the limit was not always enough;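 also: cells stimulated with the agonist NPW; 0% = agonist with vehicle and 100% = vehicle without agonist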
CHT PAM – CHT positive allosteric modulators, primary screen, cell-based, membrane potential dye, choline EC20. High affinity choline transporter 1 (Homo sapiens), Q9GZV3. CHT-expressing cells; stronger effect = higher value; LV-AA mutant CHT in HEK293 cells. B-score at 10 µM. 0.49% of 310,000 active. AID 488977, 2010;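 active = initial fluorescence not abnormally high and integrated response B-score, plate-corrected, over 3 SD above library mean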
Pemphigus Ab inh – inhibitors of pemphigus antibody binding to DSG3, primary screen, biochemical, bead-based, flow cytometry, scFv-GFP; DSG3-coupled beads, scFv-anti-DSG3-GFP binding; stronger effect = lower value; binding (percent of control), % at 10 µM; 0.48% of 310,000 active; AID 588358, 2011;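 active = binding more than 3 SD below its plate's average and above zero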;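 also: hits lower antibody fragment binding to DSG3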
Target sequence (P32926 whole entry, looked up, the tested form may be a part): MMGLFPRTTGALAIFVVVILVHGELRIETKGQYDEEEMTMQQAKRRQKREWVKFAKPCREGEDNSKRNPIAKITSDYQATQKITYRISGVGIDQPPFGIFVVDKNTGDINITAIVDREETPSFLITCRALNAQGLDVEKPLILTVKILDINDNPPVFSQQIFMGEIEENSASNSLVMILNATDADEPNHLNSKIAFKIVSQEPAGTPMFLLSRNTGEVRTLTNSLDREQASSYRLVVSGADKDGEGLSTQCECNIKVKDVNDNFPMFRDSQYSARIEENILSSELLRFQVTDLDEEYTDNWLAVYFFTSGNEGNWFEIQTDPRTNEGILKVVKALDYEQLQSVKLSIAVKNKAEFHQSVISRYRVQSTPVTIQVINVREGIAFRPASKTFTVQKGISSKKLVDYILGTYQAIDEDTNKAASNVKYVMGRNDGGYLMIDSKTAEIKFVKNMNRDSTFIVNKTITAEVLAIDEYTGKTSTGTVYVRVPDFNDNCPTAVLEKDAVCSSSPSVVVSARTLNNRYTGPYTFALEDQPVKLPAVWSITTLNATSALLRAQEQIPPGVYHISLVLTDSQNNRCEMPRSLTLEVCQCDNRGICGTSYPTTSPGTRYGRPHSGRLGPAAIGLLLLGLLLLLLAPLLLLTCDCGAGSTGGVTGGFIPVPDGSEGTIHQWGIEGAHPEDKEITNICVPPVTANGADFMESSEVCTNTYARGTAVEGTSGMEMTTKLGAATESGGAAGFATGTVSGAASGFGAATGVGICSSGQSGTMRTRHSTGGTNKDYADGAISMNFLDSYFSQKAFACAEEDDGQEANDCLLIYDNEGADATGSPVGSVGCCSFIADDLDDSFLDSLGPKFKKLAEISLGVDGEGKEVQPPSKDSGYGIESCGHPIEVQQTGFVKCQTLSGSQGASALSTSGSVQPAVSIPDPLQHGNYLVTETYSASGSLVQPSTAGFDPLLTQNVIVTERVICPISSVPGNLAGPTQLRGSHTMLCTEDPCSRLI
p-CIP stab down – p/CIP-EGFP fusion destabilizers, primary screen, fluorescence, F442A cells | Q05BA5 | decrease of EGFP signal, % at 10 µM | AID 1984, 2009 | 0.01% of 290,000 active | 16 h;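 active = EGFP signal decrease of at least 30% at 10 µM or well 3 SD below plate mean, unless failing retest; inactive = the rest, including hits failing retest or dose response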
T cell modulator – modulators of CD8 T cell-vesicle binding, primary screen, mouse 2C CD8+ T cells, flow cytometry | AID 2052, 2009 | 2C CD8+ T cell-vesicle binding; stronger effect = lower value | 0.068% of 330,000 active | response (vesicle binding), % at 7 µM;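 active = response, share of CD8 T cells binding vesicles, and their 90th percentile fluorescence all below set limits, cut at about 80% in these data, passing the limit was not always enough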;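 also: values below 100% mean blocked vesicle binding to the CD8+ T cells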
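Material: murine 2C transgenic CD8+ T lymphocytes / Also added: QL9-peptide-loaded Drosophila micro-vesicles bearing Ld, ICAM-1 and B7-1 / Schedule: binding step 1.5 h, 37 °C, antibody labelling 20 min, ice / Signal: flow cytometry, PE anti-B7-1 (FL2) versus Alexa647 anti-CD8 (FL8), PFA-fixed / Evaluation: percent CD8+ FL2 mean versus row control / Benchmarks: naked versus QL9-loaded vesicles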
CHT inh – inhibitors of human choline transporter CHT. High affinity choline transporter 1 (Homo sapiens), Q9GZV3. B-score at 10 µM. 0.86% of 310,000 active. CHT-expressing cells, membrane potential dye, choline response; stronger effect = lower value;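 active = B-score over 3 SD under the library average, and starting fluorescence ratio not unusually high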;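 also: choline stimulus applied at its EC90 after an EC20 pre-addition; B-score computed on integrated fluorescence ratio after choline addition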
GPR7 antag conf – GPR7 receptor antagonists, confirmation, cell-based, fluorescence, single concentration. shares compounds with GPR7 antagonist. GPR7-expressing cells, calcium fluorescence antagonist mode. inhibition, % at 4.4 µM. 52% of 2,400 active; in the data active = inhibition above about 24%;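 also: stimulated with the GPR7 agonist NPW; 0% = agonist plus vehicle and 100% = vehicle alone without agonist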
MCHR1 antag – MCHR1 antagonists in cells, counter-screen for GPR7 antagonist project, cell-based, fluorescence, human. shares compounds with GPR7 antagonist. MCHR1-expressing cells, fluorescence antagonist assay. inhibition, % at 4.4 µM. 62% of 2,400 active; in the data active = inhibition above about 22%;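 also: 0% = vehicle with agonist and 100% = vehicle without agonist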
The depositor's hits bear a star; i = inactive; ? = inconclusive; . = no result given.

SMILES	GPR7 antagonist	CHT PAM	Pemphigus Ab inh	p-CIP stab down	T cell modulator	CHT inh	GPR7 antag conf	MCHR1 antag
CCCCNC(=O)CN1C(=O)C(CC)Oc2ccc(Cl)cc21 (centres undefined)	27.7*	i	100.9	-16.0	246.0	i	16.4	25.4*
CCC(=O)N1c2ccc(S(=O)(=O)N3CCN(c4ccc([N+](=O)[O-])cc4)CC3)cc2CC1C (centres undefined)	35.6*	i	119.4	-17.1	122.9	i	32.7*	44.0*
CCc1ccc(NC(=O)C2CC(=O)Nc3ncnn32)cc1 (centres undefined)	-7.2	i	101.0	4.8	226.5	i	.	.
CC1CN(C(=O)Nc2cccc(C(F)(F)F)c2)CC(C)O1 (centres undefined)	27.1*	i	99.1	4.9	284.6	i	23.8*	35.9*
OCc1ccccc1OCCCOc1cccc2cccnc12	-4.4	i	110.5	-2.9	549.1	i	.	.
CCC(CC)C1C(C#N)=C(N)SC(N)=C1C#N	22.3*	i	102.5	-5.6	286.4	i	10.0	18.5
Cc1cc(C)c(NC(=O)Cn2nc(-c3ccccc3)nc2-c2ccccc2)c(C)c1	-9.8	i	99.1	-1.2	165.2	i	.	.
C[C@@H]1CN([C@@H](C)CO)C(=O)c2cc(Br)cnc2O[C@H]1CN(C)C(=O)Nc1ccccc1	.	.	104.6	.	.	.	.	.
COc1cc(C)ccc1Oc1ncnc(N)c1[N+](=O)[O-]	51.0*	i	?	-0.9	283.4	i	-5.7	-6.1
Cc1n(CC(=O)c2ccc(F)cc2)c2ccccc2[n+]1C	5.6	i	100.1	-12.8	310.0	i	.	.
CCSCCOC(=O)C1=C(C)N(C)C(=O)NC1c1cc(OC)ccc1OC (centres undefined)	22.9*	i	111.8	0.9	919.0	i	-5.4	10.0
COCCN=C1N[C@@H](c2ccc(Br)cc2)C(C(=O)OC)=C(C)N1Cc1ccccc1	48.5*	i	101.4	1.9	444.6	i	65.0*	41.2*
CC(=O)c1ccc(NC(=O)C(C)N(C)CC(=O)Nc2ccc(N3CCOCC3)cc2)cc1 (centres undefined)	25.6*	i	118.5	-5.8	95.5	i	12.5	-1.0
Cc1cccc(N2CCN(C(=O)COc3ccc4ccc(=O)oc4c3)CC2)c1C	36.6*	i	108.0	-0.3	296.4	i	44.8*	41.5*
O=C(CSc1nnc(Cc2cccs2)n1Cc1ccco1)Nc1ccc(Cl)cc1Cl	28.4*	i	98.2	-0.1	649.6	i	31.2*	34.5*
CCOc1ccccc1N1CCN(c2ncnc3scc(-c4ccc(OC)cc4)c23)CC1	54.3*	i	104.9	-9.2	0.0	i	16.8	54.1*
Cc1nn(Cc2ccc(C(=O)Nc3ccccc3F)cc2)c(C)c1Cl	32.3*	i	101.1	-4.0	370.2	i	9.8	31.4*
O=C1C=CC(=O)N1CCCCCCCCCCN1C(=O)C=CC1=O	.	.	91.8	.	.	.	.	.
Cc1ccc(NC(=O)c2ncn(CCCN[C@H](C)c3cccc4ccccc34)n2)cc1C	.	.	103.3	.	.	.	.	.
CCOC(=O)Cc1csc(NC(=O)C(C)c2ccc([N+](=O)[O-])cc2)n1 (centres undefined)	74.5*	i	100.1	-18.8	182.5	i	49.4*	53.7*
C=CCN1C(=O)C(Cc2ccc(OC)cc2)S/C1=N/N=C/c1ccco1 (centres undefined)	-0.5	i	92.2	-2.8	914.7	i	.	.

Bioassay records: PubChem BioAssay, several laboratories
